Reference: ChEMBL document CHEMBL1150357, “Synthesis and preliminary evaluation of some substituted coumarins as anticonvulsant agents” (Bioorg Med Chem, 2008)

How the values were obtained:
Mus musculus [1] = assay: Anticonvulsant activity against strychnine-induced seizures in Albino mouse assessed as survival time at 100 mg/kg, po administered 1 hr before strychnine challenge; assay type: functional
Mus musculus [2] = assay: Anticonvulsant activity in Albino mouse assessed as protection against pentylenetetrazole-induced seizures at 100 mg/kg, ip administered 1 hr before pentylenetetrazole challenge; assay type: functional; conditions: route intraperitoneal
Outline: (§1)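 Male albino mice (25–30 g), housed in groups of 10 and acclimated ≥2 days with free food and water. Test agent suspended in water with 2% Tween 80 and given ip. PTZ 112 mg/kg ip injected 1 h later. Mice without generalized convulsions scored as protected, expressed as % protection. PD50 by log-linear regression of dose-response across 50, 100, 200 mg/kg.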

[3] = Dissociation constant, pKa of the compound; assay type: physicochemical
Outline: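 Spectrophotometric pKa. Spectra of ionized and unionized forms recorded in 0.1 M HCl and 0.1 M NaOH with DMF. Absorbance read at the wavelength of maximal difference in phosphate buffer (Na2HPO4/KH2PO4, 0.15 M) with DMF at pH 7.6, 7.4, 7 and 6.8. pKa = pH + log[(Ai−A)/(A−Au)], averaged with SD.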

Mus musculus [4] = assay: Anticonvulsant activity in ip dosed Albino mouse assessed as protection against pentylenetetrazole-induced seizures administered 1 hr before pentylenetetrazole challenge; assay type: functional; conditions: read-out: PD50
Outline: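 PTZ model in male albino mice (25–30 g), 10 per group. Test agents suspended in water with 2% Tween 80 and given ip at graded doses (50, 100, 200 mg/kg). Pentylenetetrazole 112 mg/kg ip given 1 h later. Absence of generalized convulsions scored as protection. PD50 obtained by log-linear regression of dose–response curves.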

Mus musculus [5] = assay: Anticonvulsant activity in Albino mouse assessed as protection against pentylenetetrazole-induced seizures at 200 mg/kg, ip administered 1 hr before pentylenetetrazole challenge; assay type: functional; conditions: route intraperitoneal; outline: as §1
Mus musculus [6] = assay: Anticonvulsant activity in Albino mouse assessed as protection against pentylenetetrazole-induced seizures at 50 mg/kg, ip administered 1 hr before pentylenetetrazole challenge; assay type: functional; conditions: route intraperitoneal; outline: as §1
[7] = Toxicity against Albino mouse assessed as mortality after 24 hrs; assay type: organism-based; conditions: in vivo
Outline: (§2)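 Male albino mice (25–30 g), groups of 8. Single injected doses at equal log intervals (400, 800, 1600, 3200 mg/kg), bracketed by preliminary no-kill and LD100 doses. Deaths counted at 24 h. LD50 calculated by the Spearman–Karber method.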

Mus musculus [8] = assay: Toxicity against Albino mouse assessed as mortality at 3200 mg/kg after 24 hrs; assay type: organism-based; parameters: dose 3200 mg/kg; conditions: in vivo; outline: as §2
Mus musculus [9] = assay: Toxicity against Albino mouse assessed as mortality at 400 mg/kg after 24 hrs; assay type: organism-based; parameters: dose 400 mg/kg; conditions: in vivo; outline: as §2
Mus musculus [10] = assay: Anticonvulsant activity in Albino mouse assessed as protection against pentylenetetrazole-induced seizures at 30 mg/kg, ip administered 1 hr before pentylenetetrazole challenge; assay type: functional; conditions: route intraperitoneal
Outline: (§3)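 Male albino mice (25–30 g), housed 10 per group and acclimated for at least 2 days. Dosed ip, suspended in water with 2% Tween 80. Pentylenetetrazole 112 mg/kg ip given 1 h later. Mice without generalized convulsions counted as protected; reported as % protection.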

Mus musculus [11] = assay: Anticonvulsant activity in Albino mouse assessed as protection against pentylenetetrazole-induced seizures at 10 mg/kg, ip administered 1 hr before pentylenetetrazole challenge; assay type: functional; conditions: route intraperitoneal; outline: as §3
Mus musculus [12] = assay: Anticonvulsant activity in Albino mouse assessed as protection against pentylenetetrazole-induced seizures at 20 mg/kg, ip administered 1 hr before pentylenetetrazole challenge; assay type: functional; conditions: route intraperitoneal; outline: as §3

Row | Compound | Survival (Mus musculus [1]) [min] | Activity (Mus musculus [2]) [%] | other results
1 | CCNc1nc2ccc3oc(=O)ccc3c2s1 | 6.26 |  | 
2 | CCOC(=O)c1s/c(=N/c2ccc3oc(=O)ccc3c2)n(C2CCCCC2)c1C | 3.14 | 60 | 
3 | CNc1nc2ccc3oc(=O)ccc3c2s1 |  | 0 | 
4 | CCN1C(=O)/C(=C/c2ccc(Cl)cc2)S/C1=N/c1ccc2oc(=O)ccc2c1 | 5.18 |  | 
5 | CCn1c(-c2ccc(OC)cc2)cs/c1=N/c1ccc2oc(=O)ccc2c1 | 7.55 | 60 | pKa [3]: 7.63; ED50 (Mus musculus [4]): 138 mg/kg; Activity (Mus musculus [5]): 60%; Activity (Mus musculus [6]): 20%
6 | CCNC(=S)Nc1ccc2oc(=O)ccc2c1 | 3.92 | 60 | pKa [3]: 5.62; ED50 (Mus musculus [4]): 125 mg/kg; Activity (Mus musculus [5]): 70%; Activity (Mus musculus [6]): 20%
7 | O=c1ccc2cc(NC(=S)NC3CCCCC3)ccc2o1 | 5.02 | 30 | 
8 | O=c1ccc2cc(NC(=S)Nc3ccc(Cl)cc3)ccc2o1 | 5.33 | 20 | 
9 | O=C1CS/C(=N/c2nc3ccc4oc(=O)ccc4c3s2)N1 | 5.44 | 40 | 
10 | CCOC(=O)c1s/c(=N/c2ccc3oc(=O)ccc3c2)n(C)c1C |  | 0 | 
11 | CCOC(=O)c1s/c(=N/c2ccc3oc(=O)ccc3c2)n(CC)c1C | 5 | 80 | pKa [3]: 7.44; LD50 at 24 h [7]: 1450 mg/kg; ED50 (Mus musculus [4]): 95 mg/kg; Activity (Mus musculus [5]): 90%; Activity (Mus musculus [8]): Toxic; Activity (Mus musculus [9]): Non-toxic; Activity (Mus musculus [6]): 30%
12 | COc1ccc(-c2cs/c(=N/c3ccc4oc(=O)ccc4c3)n2-c2ccc(Cl)cc2)cc1 |  | 30 | 
13 | O=C(CCl)Nc1nc2ccc3oc(=O)ccc3c2s1 | 4.4 | 0 | 
14 | CCN1C(=O)CS/C1=N/c1ccc2oc(=O)ccc2c1 |  | 30 | 
15 | CCN1C(=O)/C(=C/c2ccc([N+](=O)[O-])cc2)S/C1=N/c1ccc2oc(=O)ccc2c1 | 4.85 | 30 | 
16 | CCn1c(-c2ccc(Br)cc2)cs/c1=N/c1ccc2oc(=O)ccc2c1 | 8.36 | 30 | 
17 | CCCN1C(=O)CS/C1=N/c1ccc2oc(=O)ccc2c1 | 5.4 |  | 
18 | COc1ccc(-c2cs/c(=N/c3ccc4oc(=O)ccc4c3)n2C2CCCCC2)cc1 | 4.5 | 20 | 
19 | CCC1(c2ccccc2)C(=O)NC(=O)NC1=O [PHENOBARBITAL] |  |  | Activity (Mus musculus [10]): 90%; ED50 (Mus musculus [4]): 16 mg/kg; Activity (Mus musculus [11]): 40%; Activity (Mus musculus [12]): 70%
20 | O=C1NC(=O)C(c2ccccc2)(c2ccccc2)N1 [PHENYTOIN] | 13.8 |  | 
